Experimental data pooled from the literature.
CA1: Carbonic anhydrase 1 (CA1, Homo sapiens, UniProt P00915)
SLC18A2: Synaptic vesicular amine transporter (SLC18A2, Homo sapiens, UniProt Q05940)
LATS1: Serine/threonine-protein kinase LATS1 (LATS1, Homo sapiens, UniProt O95835)
gag-pol reverse transcriptase: Gag-Pol polyprotein, reverse transcriptase (gag-pol, Human immunodeficiency virus 1, UniProt P03366)

target | assay | test system | conditions | IC50 [µM] | SMILES
CA1 | enzyme activity, inhibitor, absorbance |  | pH 7.4 | 14 | CCOCCn1c(C2CCN(CCc3ccc(C(C)(C)C(=O)O)cc3)CC2)nc2ccccc21
SLC18A2 | transporter uptake, inhibitor, radiometric |  | cell membranes | 0.53 | COc1cc2c(cc1OC)[C@H]1C[C@@H](OC(=O)[C@@H](N)C(C)C)[C@H](CC(C)C)CN1CC2
cGMP-dependent 3',5'-cyclic phosphodiesterase (PDE2A, Homo sapiens, UniProt O00408) | enzyme activity |  |  | > 200 | Cn1cc2c(C(=O)O)ccc(NS(=O)(=O)c3ccc(OCC4CCC4)c(Cl)c3)c2n1
CA1 | enzyme activity, inhibitor, absorbance |  | pH 7.4 | 11.1 | OC(Cn1cncn1)(Cn1cncn1)c1ccc(F)cc1F
LATS1 | enzyme activity, inhibitor, radiometric |  |  | 0.0018 | Cc1cc(-c2ccnc3[nH]cc(F)c23)cc(F)c1[C@@]1(O)[C@H](C)CN(C(=O)CN)C[C@@H]1C
SLC18A2 | transporter uptake, inhibitor |  |  | 7.23 | Clc1ccc(Cn2c(CN3CCCC3)nc3ccccc32)cc1
Alpha-2A adrenergic receptor (ADRA2A, Homo sapiens, UniProt P08913) | cAMP, antagonist |  |  | 5.17 | CN1CCC(CNc2ccc3ncc(-c4cccc(OC(F)(F)F)c4)n3n2)CC1
SLC18A2 | transporter uptake, inhibitor |  |  | 3.72 | CN1CCN(CCCN2c3ccccc3Sc3ccc(Cl)cc32)CC1
Cytochrome P450 2C19 (CYP2C19, Homo sapiens, UniProt P33261) | enzyme activity, inhibitor | human, liver microsomes |  | 3.3 | OCc1ccc(-c2nn(Cc3ccccc3)c3ccccc23)o1
Atypical chemokine receptor 3 (ACKR3, Homo sapiens, UniProt P25106) | ligand displacement, BRET |  |  | 2 | CC(C)(C)NC(=O)C1CCN(Cc2cccc(/N=N/c3cccc(F)c3)c2)CC1
SLC18A2 | transporter uptake, inhibitor |  |  | 9.67 | COc1ccc(CN=c2[nH]c(N3CCC[C@H]3CO)ncc2C(=O)NCc2ncccn2)cc1Cl
gag-pol reverse transcriptase | enzyme activity, inhibitor |  |  | > 100 | CCOC(=O)c1c(NC)c2c([nH]c1=O)CCC2
LATS1 | enzyme activity, inhibitor, radiometric |  |  | 0.011 | OC1(c2ccc(-c3ccnc4[nH]cc(F)c34)cc2)CCNC1 (centres unmarked)
SLC18A2 | transporter uptake, inhibitor |  |  | 2.75 | CNCCC(Oc1ccc(C(F)(F)F)cc1)c1ccccc1 (centres unmarked)
LATS1 | target engagement in cells, BRET |  |  | 7.09 | OC1(c2ccc(-c3ccnc4[nH]cc(F)c34)cc2)CCCNCC1 (centres unmarked)
CA1 | enzyme activity, inhibitor, absorbance |  | pH 7.4 | 14.7 | Cc1cncc(CN2CCC(=C3c4ccc(Cl)cc4CCc4cccnc43)CC2)c1
SLC18A2 | transporter uptake, inhibitor |  |  | 0.249 | COc1cc2nc(N(C)CCCNC(=O)C3CCCO3)nc(N)c2cc1OC (centres unmarked)
LATS1 | target engagement in cells, BRET |  |  | 0.077 | CC(=O)N1C[C@@H](C)[C@](O)(c2c(C)cc(-c3ccnc4[nH]cc(F)c34)cc2F)[C@@H](C)C1
gag-pol reverse transcriptase | enzyme activity, inhibitor |  |  | 76.4 | CCCNc1c2c([nH]c(=O)c1C(=O)OCC)CCC2
CA1 | enzyme activity, inhibitor, absorbance |  | pH 7.4 | 12.4 | O=c1[nH]c(=O)n([C@H]2C[C@H](O)[C@@H](CO)O2)cc1/C=C/Br
LATS1 | target engagement in cells, BRET |  |  | 9.97 | OC1(c2ccc(-c3ccnc4[nH]cc(F)c34)cc2)CCCNC1 (centres unmarked)
UDP-glucuronosyltransferase 1A4 (UGT1A4, Homo sapiens, UniProt P22310) | enzyme activity, inhibitor | human, liver microsomes |  | 2.66 | C[C@H]1[C@H](C)CC[C@]2(C(=O)O)CC[C@]3(C)C(=CC[C@@H]4[C@@]5(C)C[C@@H](O)[C@H](O)C(C)(C)[C@@H]5CC[C@]43C)[C@H]12
gag-pol reverse transcriptase | enzyme activity, inhibitor |  |  | 33.9 | CCOC(=O)c1c(NCC(C)C)c2c([nH]c1=O)CCC2
